{"source": "ChEMBL document CHEMBL1140929", "about": "“Synthesis and evaluation of 18F-labeled 2-phenylbenzothiazoles as positron emission tomography imaging agents for amyloid plaques in Alzheimer's disease” (J Med Chem, 2009)", "assay_type_in_all_cases": "ADME, organism-based", "key": {"Cerebellum [1]": {"tested_on": "Cerebellum", "assay": "Biodistribution in NMRI mouse cerebellum at 3.7 MBq/mL, iv after 2 mins by gamma counting", "conditions": "in vivo", "how_it_was_run": "(§1)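 Male NMRI mice (30-40 g) anaesthetised with 0.1 mL ip Hypnorm (fentanyl citrate 63 µg/mL, fluanisone 2 mg/mL). Each received 0.1 mL of HPLC-purified 18F tracer, diluted in 0.9% NaCl to 3.7 MBq/mL (ethanol ≤10%, THF ≤0.02%), via tail vein. Killed by decapitation at 2 or 60 min; blood and organs weighed and γ-counted. Background-corrected, expressed as %ID or %ID/g.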"}, "[2]": {"assay": "Biodistribution in NMRI mouse urine at 3.7 MBq/mL, iv after 2 mins by gamma counting", "conditions": "in vivo", "how_it_was_run": "as §1"}, "Heart [3]": {"tested_on": "Heart", "assay": "Biodistribution in NMRI mouse heart at 3.7 MBq/mL, iv after 60 mins by gamma counting", "conditions": "in vivo, 1 h", "how_it_was_run": "as §1"}, "Cerebellum [4]": {"tested_on": "Cerebellum", "assay": "Biodistribution in NMRI mouse cerebellum assessed per gram of tissue at 3.7 MBq/mL, iv after 2 mins by gamma counting", "conditions": "in vivo", "how_it_was_run": "as §1"}, "Blood [5]": {"tested_on": "Blood", "assay": "Biodistribution in NMRI mouse blood assessed per gram of tissue at 3.7 MBq/mL, iv after 60 mins by gamma counting", "conditions": "in vivo, 1 h", "how_it_was_run": "as §1"}, "Cerebellum [6]": {"tested_on": "Cerebellum", "assay": "Biodistribution in NMRI mouse cerebellum at 3.7 MBq/mL, iv after 60 mins by gamma counting", "conditions": "in vivo, 1 h", "how_it_was_run": "as §1"}, "Kidney [7]": {"tested_on": "Kidney", "assay": "Biodistribution in NMRI mouse kidney at 3.7 MBq/mL, iv after 2 mins by gamma counting", "conditions": "in vivo", "how_it_was_run": "as §1"}, "Heart [8]": {"tested_on": "Heart", "assay": "Biodistribution in NMRI mouse heart at 3.7 MBq/mL, iv after 2 mins by gamma counting", "conditions": "in vivo", "how_it_was_run": "as §1"}, "Kidney [9]": {"tested_on": "Kidney", "assay": "Biodistribution in NMRI mouse kidney at 3.7 MBq/mL, iv after 60 mins by gamma counting", "conditions": "in vivo, 1 h", "how_it_was_run": "as §1"}, "Lung [10]": {"tested_on": "Lung", "assay": "Biodistribution in NMRI mouse lung at 3.7 MBq/mL, iv after 60 mins by gamma counting", "conditions": "in vivo, 1 h", "how_it_was_run": "as §1"}, "[11]": {"assay": "Biodistribution in NMRI mouse spleen/pancreas assessed per gram of tissue at 3.7 MBq/mL, iv after 60 mins by gamma counting", "conditions": "in vivo, 1 h", "how_it_was_run": "as §1"}, "[12]": {"assay": "Biodistribution in NMRI mouse spleen/pancreas assessed per gram of tissue at 3.7 MBq/mL, iv after 2 mins by gamma counting", "conditions": "in vivo", "how_it_was_run": "as §1"}, "Heart [13]": {"tested_on": "Heart", "assay": "Biodistribution in NMRI mouse heart assessed per gram of tissue at 3.7 MBq/mL, iv after 2 mins by gamma counting", "conditions": "in vivo", "how_it_was_run": "as §1"}, "Kidney [14]": {"tested_on": "Kidney", "assay": "Biodistribution in NMRI mouse kidney assessed per gram of tissue at 3.7 MBq/mL, iv after 60 mins by gamma counting", "conditions": "in vivo, 1 h", "how_it_was_run": "as §1"}, "[15]": {"assay": "Biodistribution in NMRI mouse cerebrum at 3.7 MBq/mL, iv after 60 mins by gamma counting", "conditions": "in vivo, 1 h", "how_it_was_run": "as §1"}, "[16]": {"assay": "Biodistribution in NMRI mouse cerebrum assessed per gram of tissue at 3.7 MBq/mL, iv after 2 mins by gamma counting", "conditions": "in vivo", "how_it_was_run": "as §1"}, "Heart [17]": {"tested_on": "Heart", "assay": "Biodistribution in NMRI mouse heart assessed per gram of tissue at 3.7 MBq/mL, iv after 60 mins by gamma counting", "conditions": "in vivo, 1 h", "how_it_was_run": "as §1"}, "[18]": {"assay": "Biodistribution in NMRI mouse spleen/pancreas at 3.7 MBq/mL, iv after 2 mins by gamma counting", "conditions": "in vivo", "how_it_was_run": "as §1"}, "Cerebellum [19]": {"tested_on": "Cerebellum", "assay": "Biodistribution in NMRI mouse cerebellum assessed per gram of tissue at 3.7 MBq/mL, iv after 60 mins by gamma counting", "conditions": "in vivo, 1 h", "how_it_was_run": "as §1"}, "Liver [20]": {"tested_on": "Liver", "assay": "Biodistribution in NMRI mouse liver assessed per gram of tissue at 3.7 MBq/mL, iv after 2 mins by gamma counting", "conditions": "in vivo", "how_it_was_run": "as §1"}, "[21]": {"assay": "Biodistribution in NMRI mouse cerebrum at 3.7 MBq/mL, iv after 2 mins by gamma counting", "conditions": "in vivo", "how_it_was_run": "as §1"}, "Lung [22]": {"tested_on": "Lung", "assay": "Biodistribution in NMRI mouse lung assessed per gram of tissue at 3.7 MBq/mL, iv after 2 mins by gamma counting", "conditions": "in vivo", "how_it_was_run": "as §1"}, "[23]": {"assay": "Biodistribution in NMRI mouse spleen/pancreas at 3.7 MBq/mL, iv after 60 mins by gamma counting", "conditions": "in vivo, 1 h", "how_it_was_run": "as §1"}, "Intestine [24]": {"tested_on": "Intestine", "assay": "Biodistribution in NMRI mouse intestine at 3.7 MBq/mL, iv after 60 mins by gamma counting", "conditions": "in vivo, 1 h", "how_it_was_run": "as §1"}, "Blood [25]": {"tested_on": "Blood", "assay": "Biodistribution in NMRI mouse blood assessed per gram of tissue at 3.7 MBq/mL, iv after 2 mins by gamma counting", "conditions": "in vivo", "how_it_was_run": "as §1"}, "Liver [26]": {"tested_on": "Liver", "assay": "Biodistribution in NMRI mouse liver assessed per gram of tissue at 3.7 MBq/mL, iv after 60 mins by gamma counting", "conditions": "in vivo, 1 h", "how_it_was_run": "as §1"}, "Lung [27]": {"tested_on": "Lung", "assay": "Biodistribution in NMRI mouse lung assessed per gram of tissue at 3.7 MBq/mL, iv after 60 mins by gamma counting", "conditions": "in vivo, 1 h", "how_it_was_run": "as §1"}, "Kidney [28]": {"tested_on": "Kidney", "assay": "Biodistribution in NMRI mouse kidney assessed per gram of tissue at 3.7 MBq/mL, iv after 2 mins by gamma counting", "conditions": "in vivo", "how_it_was_run": "as §1"}, "[29]": {"assay": "Biodistribution in NMRI mouse urine at 3.7 MBq/mL, iv after 60 mins by gamma counting", "conditions": "in vivo, 1 h", "how_it_was_run": "as §1"}, "Intestine [30]": {"tested_on": "Intestine", "assay": "Biodistribution in NMRI mouse intestine at 3.7 MBq/mL, iv after 2 mins by gamma counting", "conditions": "in vivo", "how_it_was_run": "as §1"}, "Blood [31]": {"tested_on": "Blood", "assay": "Biodistribution in NMRI mouse blood at 3.7 MBq/mL, iv after 2 mins by gamma counting", "conditions": "in vivo", "how_it_was_run": "as §1"}, "Liver [32]": {"tested_on": "Liver", "assay": "Biodistribution in NMRI mouse liver at 3.7 MBq/mL, iv after 60 mins by gamma counting", "conditions": "in vivo, 1 h", "how_it_was_run": "as §1"}, "[33]": {"assay": "Biodistribution in NMRI mouse cerebrum assessed per gram of tissue at 3.7 MBq/mL, iv after 60 mins by gamma counting", "conditions": "in vivo, 1 h", "how_it_was_run": "as §1"}, "Stomach [34]": {"tested_on": "Stomach", "assay": "Biodistribution in NMRI mouse stomach at 3.7 MBq/mL, iv after 60 mins by gamma counting", "conditions": "in vivo, 1 h", "how_it_was_run": "as §1"}, "Blood [35]": {"tested_on": "Blood", "assay": "Biodistribution in NMRI mouse blood at 3.7 MBq/mL, iv after 60 mins by gamma counting", "conditions": "in vivo, 1 h", "how_it_was_run": "as §1"}, "Liver [36]": {"tested_on": "Liver", "assay": "Biodistribution in NMRI mouse liver at 3.7 MBq/mL, iv after 2 mins by gamma counting", "conditions": "in vivo", "how_it_was_run": "as §1"}, "Lung [37]": {"tested_on": "Lung", "assay": "Biodistribution in NMRI mouse lung at 3.7 MBq/mL, iv after 2 mins by gamma counting", "conditions": "in vivo"}, "Stomach [38]": {"tested_on": "Stomach", "assay": "Biodistribution in NMRI mouse stomach at 3.7 MBq/mL, iv after 2 mins by gamma counting", "conditions": "in vivo", "how_it_was_run": "as §1"}}, "data": [{"molecule": "[11CH3]Nc1ccc(-c2nc3ccc(O)cc3s2)cc1", "note": "[PITTSBURGH COMPOUND B]", "values": [{"measurement": "Drug uptake", "setting": "Cerebellum [1]", "result": 0.17, "unit": "%ID"}, {"measurement": "Drug uptake", "setting": "[2]", "result": 0.2, "unit": "%ID"}, {"measurement": "Drug uptake", "setting": "Heart [3]", "result": 0.3, "unit": "%ID"}, {"measurement": "Drug uptake", "setting": "Cerebellum [4]", "result": 1.6, "unit": "% ID/g"}, {"measurement": "Drug uptake", "setting": "Blood [5]", "result": 1.1, "unit": "% ID/g"}, {"measurement": "Drug uptake", "setting": "Cerebellum [6]", "result": 0.03, "unit": "%ID"}, {"measurement": "Drug uptake", "setting": "Kidney [7]", "result": 10.3, "unit": "%ID"}, {"measurement": "Drug uptake", "setting": "Heart [8]", "result": 0.6, "unit": "%ID"}, {"measurement": "Drug uptake", "setting": "Kidney [9]", "result": 4.8, "unit": "%ID"}, {"measurement": "Drug uptake", "setting": "Lung [10]", "result": 0.3, "unit": "%ID"}, {"measurement": "Drug uptake", "setting": "[11]", "result": 0.7, "unit": "% ID/g"}, {"measurement": "Drug uptake", "setting": "[12]", "result": 4.7, "unit": "% ID/g"}, {"measurement": "Drug uptake", "setting": "Heart [13]", "result": 4.2, "unit": "% ID/g"}, {"measurement": "Drug uptake", "setting": "Kidney [14]", "result": 9.1, "unit": "% ID/g"}, {"measurement": "Drug uptake", "setting": "[15]", "result": 0.18, "unit": "%ID"}, {"measurement": "Drug uptake", "setting": "[16]", "result": 3.6, "unit": "% ID/g"}, {"measurement": "Drug uptake", "setting": "Heart [17]", "result": 2.1, "unit": "% ID/g"}, {"measurement": "Drug uptake", "setting": "[18]", "result": 0.6, "unit": "%ID"}, {"measurement": "Drug uptake", "setting": "Cerebellum [19]", "result": 0.31, "unit": "% ID/g"}, {"measurement": "Drug uptake", "setting": "Liver [20]", "result": 7.9, "unit": "% ID/g"}, {"measurement": "Drug uptake", "setting": "[21]", "result": 1.08, "unit": "%ID"}, {"measurement": "Drug uptake", "setting": "Lung [22]", "result": 3.6, "unit": "% ID/g"}, {"measurement": "Drug uptake", "setting": "[23]", "result": 0.1, "unit": "%ID"}, {"measurement": "Drug uptake", "setting": "Intestine [24]", "result": 42.5, "unit": "%ID"}, {"measurement": "Drug uptake", "setting": "Blood [25]", "result": 3.1, "unit": "% ID/g"}, {"measurement": "Drug uptake", "setting": "Liver [26]", "result": 5, "unit": "% ID/g"}, {"measurement": "Drug uptake", "setting": "Lung [27]", "result": 1.3, "unit": "% ID/g"}, {"measurement": "Drug uptake", "setting": "Kidney [28]", "result": 19.9, "unit": "% ID/g"}, {"measurement": "Drug uptake", "setting": "[29]", "result": 24.4, "unit": "%ID"}, {"measurement": "Drug uptake", "setting": "Intestine [30]", "result": 12, "unit": "%ID"}, {"measurement": "Drug uptake", "setting": "Blood [31]", "result": 7.9, "unit": "%ID"}, {"measurement": "Drug uptake", "setting": "Liver [32]", "result": 9.8, "unit": "%ID"}, {"measurement": "Drug uptake", "setting": "[33]", "result": 0.6, "unit": "% ID/g"}, {"measurement": "Drug uptake", "setting": "Stomach [34]", "result": 0.3, "unit": "%ID"}, {"measurement": "Drug uptake", "setting": "Blood [35]", "result": 2.7, "unit": "%ID"}, {"measurement": "Drug uptake", "setting": "Liver [36]", "result": 15.6, "unit": "%ID"}, {"measurement": "Drug uptake", "setting": "Lung [37]", "result": 0.9, "unit": "%ID"}, {"measurement": "Drug uptake", "setting": "Stomach [38]", "result": 1.1, "unit": "%ID"}]}]}
